Measured values as given in ChEMBL document CHEMBL1142458, “Computational structure-activity relationship analysis of non-peptide inducers of macrophage tumor necrosis factor-alpha production” (Bioorg Med Chem, 2008).
Calls of active or inactive are those of the source. No rule for the calls is given here.

What was measured:
J774.A1 [1] = assay: Stimulation of TNFalpha production in mouse J774.A1 cells at 50 uM after 24 hrs by ELISA relative to untreated control; assay type: functional
In short: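 Murine J774.A1 macrophages grown in DMEM with 10% heat-inactivated FBS and 10 mM HEPES at 37°C under 5% CO2, detached by scraping. Plated at 2×10^5 cells/well in medium with 3% FBS and exposed 24 hr to compound, DMSO vehicle or LPS. Supernatant TNF-α measured by murine ELISA against a standard curve. Reported as fold-increase over DMSO control.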

J774.A1 [2] = assay: Cytotoxicity against mouse J774.A1 cells assessed as effect on cell viability at <=50 uM after 24 hrs; assay type: cell-based; conditions: j774.a1, 24 h

O=C(N/N=C/c1cc(Br)c(Br)o1)c1ccc2c(c1)OCO2
fold change (FC) (J774.A1 [1]): <5

O=C(N/N=C/c1cc(Br)cc(I)c1O)c1ccc2c(c1)OCCO2
Activity (J774.A1 [1]): inactive

COc1ccc(C(=O)N/N=C\c2ccc(N(C)C)cc2)cc1
Activity (J774.A1 [1]): inactive

O=C(N/N=C/c1ccc(-c2cccc(Cl)c2Cl)o1)c1ccccc1
fold change (FC) (J774.A1 [1]): 8

O=C(N/N=C/c1ccc(-c2ccc(Cl)cc2)o1)c1cccnc1
fold change (FC) (J774.A1 [1]): 15
Activity (J774.A1 [2]): Non-toxic

O=C(N/N=C/c1cc(/N=N\c2cccc3ccccc23)ccc1O)c1ccc2c(c1)OCO2
Activity (J774.A1 [1]): inactive

CCOc1ncccc1C(=O)N/N=C/c1ccc([N+](=O)[O-])o1
Activity (J774.A1 [1]): inactive

O=C(N/N=C/c1ccc([N+](=O)[O-])o1)c1cc([N+](=O)[O-])cc([N+](=O)[O-])c1O
Activity (J774.A1 [1]): inactive

O=C(O)COc1ccccc1/C=N/NC(=O)c1ccc2c(c1)OCO2
Activity (J774.A1 [1]): inactive

Cc1ccc(C(=O)N/N=C/c2ccc(-c3cccc(Cl)c3)o2)cn1
Activity (J774.A1 [1]): inactive
Activity (J774.A1 [2]): Non-toxic

O=C(N/N=C/c1ccc(-c2ccc(Cl)cc2)o1)c1ccncc1
Activity (J774.A1 [1]): inactive
Activity (J774.A1 [2]): Non-toxic

Cc1ccc(C(=O)N/N=C/c2ccc(-c3ccc(Cl)c(Cl)c3)o2)cn1
Activity (J774.A1 [1]): inactive
Activity (J774.A1 [2]): Non-toxic

CCN1C(=O)/C(=N\NC(=O)c2ccc3c(c2)OCO3)c2ccccc21
Activity (J774.A1 [1]): inactive

O=C(N/N=C/c1ccc(-c2cccc(C(F)(F)F)c2)o1)c1ccc(F)cc1
fold change (FC) (J774.A1 [1]): 35

Cc1ccc(C(=O)N/N=C/c2ccc(-c3ccc(Cl)cc3Cl)o2)cn1
Activity (J774.A1 [1]): inactive
Activity (J774.A1 [2]): Non-toxic

Cc1cc(C)n(Cc2ccc(C(=O)N/N=C/c3ccco3)cc2)n1
Activity (J774.A1 [1]): inactive

CN(C)c1ccc(/C=N\NC(=O)c2cccc(F)c2)cc1
Activity (J774.A1 [1]): inactive

CN(C)c1ccc(/C=N\NC(=O)c2ccc([N+](=O)[O-])cc2)cc1
fold change (FC) (J774.A1 [1]): 25

COc1cc(/C=N\NC(=O)c2ccc3c(c2)OCO3)ccc1OCc1ccccc1
fold change (FC) (J774.A1 [1]): 7

O=C(N/N=C/c1ccco1)c1ccccc1
Activity (J774.A1 [1]): inactive

O=C(N/N=C/c1ccc(-c2ccc([N+](=O)[O-])cc2Cl)o1)c1ccc2c(c1)OCO2
fold change (FC) (J774.A1 [1]): 35

O=C(N/N=C/c1ccc(-c2cccc(Cl)c2)o1)c1ccc([N+](=O)[O-])cc1
Activity (J774.A1 [1]): inactive

O=C(N/N=C/c1ccc(-c2cc(Cl)c(Cl)cc2Cl)o1)c1cccnc1
Activity (J774.A1 [1]): inactive
Activity (J774.A1 [2]): Non-toxic

CCOc1cc(/C=N\NC(=O)c2ccc3c(c2)OCO3)ccc1OC(=O)c1ccc(Br)cc1
fold change (FC) (J774.A1 [1]): <5

O=C(N/N=C/c1ccc(-c2ccc(Cl)c(Cl)c2)o1)c1ccccc1O
Activity (J774.A1 [1]): inactive

O=C(N/N=C/c1ccc(-c2cccc(Br)c2)o1)c1cccnc1
fold change (FC) (J774.A1 [1]): 50

CC(C)(C)c1ccc(C(=O)N/N=C/c2ccc(-c3ccc([N+](=O)[O-])cc3)o2)cc1
Activity (J774.A1 [1]): inactive

Cc1ccc(C(=O)N/N=C/c2ccc(-c3cccc(C(F)(F)F)c3)o2)cn1
fold change (FC) (J774.A1 [1]): <5

COc1ccc(/C(C)=N/NC(=O)c2ccc3c(c2)OCCO3)cc1[N+](=O)[O-]
Activity (J774.A1 [1]): inactive

O=C(N/N=C/c1ccco1)c1ccc(Cl)cc1Cl
Activity (J774.A1 [1]): inactive

O=C(N/N=C/c1ccc(-c2ccc(Cl)cc2Cl)o1)c1ccccc1[N+](=O)[O-]
Activity (J774.A1 [1]): inactive

Cc1ccc(-c2ccc(/C=N/NC(=O)c3cncc(Br)c3)o2)cc1Cl
fold change (FC) (J774.A1 [1]): 10
Activity (J774.A1 [2]): Non-toxic

Cc1ccc(C(=O)N/N=C/c2ccc(-c3cccc(Br)c3)o2)cn1
Activity (J774.A1 [1]): inactive
Activity (J774.A1 [2]): Non-toxic

COc1cc(Br)ccc1C(=O)N/N=C/c1ccco1
Activity (J774.A1 [1]): inactive

O=C(/C=C/c1ccco1)Oc1cccc(/C=N/NC(=O)c2ccc3c(c2)OCO3)c1
Activity (J774.A1 [1]): inactive

O=C(N/N=C/c1ccc(Br)o1)c1ccccc1
Activity (J774.A1 [1]): inactive

Cc1ccc(C(=O)N/N=C/c2ccc(-c3ccc(Cl)cc3)o2)cn1
Activity (J774.A1 [1]): inactive
Activity (J774.A1 [2]): Non-toxic

O=C(N/N=C/c1ccc(-c2cc(Cl)ccc2Cl)o1)c1ccc([N+](=O)[O-])cc1
fold change (FC) (J774.A1 [1]): <5

COc1cc(/C=N\NC(=O)c2cccc(C)c2O)ccc1OCc1ccccc1
Activity (J774.A1 [1]): inactive

COc1ccc(Br)cc1C(=O)N/N=C/c1ccc(C)o1
Activity (J774.A1 [1]): inactive

CN(C)c1ccc(/C=N/NC(=O)c2ccc3c(c2)OCO3)cc1
Activity (J774.A1 [1]): inactive

COc1ccc(/C=N/NC(=O)c2ccc3c(c2)OCO3)c(OC)c1
Activity (J774.A1 [1]): inactive

COc1ccc(C(=O)N/N=C/c2ccc(-c3ccc(Cl)c(C(=O)O)c3)o2)cc1
Activity (J774.A1 [1]): inactive

COc1ccc(-c2ccc(/C=N/NC(=O)c3ccc([N+](=O)[O-])cc3)o2)cc1Cl
Activity (J774.A1 [1]): inactive

Cc1ccc(C(=O)N/N=C/c2ccc(-c3cc(Cl)ccc3Cl)o2)cn1
Activity (J774.A1 [1]): inactive
Activity (J774.A1 [2]): Non-toxic

O=C(N/N=C/c1cc(/N=N\c2cccc(C(F)(F)F)c2)ccc1O)c1ccc2c(c1)OCO2
Activity (J774.A1 [1]): inactive

O=C(N/N=C/c1cc(Br)c(Br)o1)c1ccc2c(c1)OCCO2
Activity (J774.A1 [1]): inactive

O=C(N/N=C/c1ccc(I)o1)c1ccccc1F
Activity (J774.A1 [1]): inactive

COc1ccccc1OCc1ccc(C(=O)N/N=C/c2ccco2)cc1
Activity (J774.A1 [1]): inactive

O=C(N/N=C/c1ccc(-c2ccc(Cl)cc2)o1)c1cncc(Br)c1
fold change (FC) (J774.A1 [1]): 25
Activity (J774.A1 [2]): Non-toxic

O=C(N/N=C/c1ccc(-c2cccc(Cl)c2Cl)o1)c1cccnc1
Activity (J774.A1 [1]): inactive
Activity (J774.A1 [2]): Non-toxic

CN(C)c1ccc(/C=N\NC(=O)c2ccccc2O)cc1
Activity (J774.A1 [1]): inactive

Cc1ccc(-c2ccc(/C=N/NC(=O)c3cccnc3)o2)cc1Cl
fold change (FC) (J774.A1 [1]): 60
Activity (J774.A1 [2]): Non-toxic

O=C(N/N=C/c1ccc(-c2cccc(C(F)(F)F)c2)o1)c1ccc(Br)cc1
Activity (J774.A1 [1]): inactive

O=C(N/N=C/c1ccc(-c2ccc(Br)cc2)o1)c1cccnc1
Activity (J774.A1 [1]): inactive
Activity (J774.A1 [2]): Non-toxic

O=C(N/N=C/c1ccc([N+](=O)[O-])o1)c1ccc(O)cc1O
Activity (J774.A1 [1]): inactive

O=C(N/N=C/c1ccc(-c2ccc(Cl)cc2Cl)o1)c1cncc(Br)c1
Activity (J774.A1 [1]): inactive
Activity (J774.A1 [2]): Non-toxic

O=C(N/N=C/c1ccco1)c1ccc(Br)cc1O
Activity (J774.A1 [1]): inactive

COc1cc(/C=N\NC(=O)c2ccc3c(c2)OCO3)ccc1OC(=O)c1ccco1
Activity (J774.A1 [1]): inactive

O=C(N/N=C/c1ccc(-c2ccc([N+](=O)[O-])cc2)o1)c1cccc(O)c1
Activity (J774.A1 [1]): inactive

O=C(N/N=C/c1ccc(-c2cccc(Br)c2)o1)c1ccccn1
Activity (J774.A1 [1]): inactive
Activity (J774.A1 [2]): Non-toxic

Cc1ccc(C(=O)N/N=C/c2ccc(C)o2)cc1
Activity (J774.A1 [1]): inactive

O=C(N/N=C/c1ccco1)c1cccnc1
Activity (J774.A1 [1]): inactive

O=C(N/N=C/c1ccc(-c2ccccc2Cl)o1)c1cccnc1
Activity (J774.A1 [1]): inactive
Activity (J774.A1 [2]): Non-toxic

O=C(N/N=C/c1ccc(-c2ccc(Cl)c([N+](=O)[O-])c2)o1)c1ccc2c(c1)OCO2
Activity (J774.A1 [1]): inactive

O=C(N/N=C/c1ccc(-c2cccc(C(F)(F)F)c2)o1)c1cc(I)ccc1Cl
fold change (FC) (J774.A1 [1]): <5

O=C(N/N=C/c1cc(Br)cc(Br)c1OC(=O)c1ccccc1)c1ccc2c(c1)OCO2
fold change (FC) (J774.A1 [1]): <5

COc1ccc(Cl)cc1/C=N/NC(=O)c1ccc2c(c1)OCCO2
Activity (J774.A1 [1]): inactive

O=C(N/N=C/c1ccc(-c2ccccc2Cl)o1)c1ccc(Cl)cc1Cl
fold change (FC) (J774.A1 [1]): <5

Cc1ccc(C(=O)N/N=C/c2ccc(-c3cccc(Cl)c3Cl)o2)cn1
Activity (J774.A1 [1]): inactive
Activity (J774.A1 [2]): Non-toxic

Cc1ccc(C(=O)N/N=C/c2ccc(-c3ccc(C)c(Cl)c3)o2)cn1
fold change (FC) (J774.A1 [1]): 21
Activity (J774.A1 [2]): Non-toxic

O=C(N/N=C/c1ccc(-c2cccc(C(F)(F)F)c2)o1)c1ccc([N+](=O)[O-])cc1
fold change (FC) (J774.A1 [1]): <5

Cc1ccc(C(=O)N/N=C/c2ccc(-c3cc(Cl)c(Cl)cc3Cl)o2)cn1
fold change (FC) (J774.A1 [1]): <5

O=C(N/N=C/c1ccc(-c2ccc(O)c(C(=O)O)c2)o1)c1cccnc1
Activity (J774.A1 [1]): inactive

O=C(N/N=C/c1ccc(-c2cccc(Cl)c2)o1)c1cccnc1
fold change (FC) (J774.A1 [1]): 17
Activity (J774.A1 [2]): Non-toxic

O=C(N/N=C/c1ccc(-c2ccc(Cl)c(Cl)c2)o1)c1ccncc1
Activity (J774.A1 [1]): inactive
Activity (J774.A1 [2]): Non-toxic

CCc1ccc(C(=O)N/N=C/c2ccc(-c3ccc(C)c(Cl)c3)o2)nc1
Activity (J774.A1 [1]): inactive
Activity (J774.A1 [2]): Non-toxic

C/C(=N\NC(=O)c1ccc2c(c1)OCO2)c1cccc([N+](=O)[O-])c1
Activity (J774.A1 [1]): inactive

O=C(N/N=C/c1ccco1)c1cccc(F)c1
Activity (J774.A1 [1]): inactive

O=C(N/N=C/c1ccc(-c2ccc(Cl)c(Cl)c2)o1)c1ccc2c(c1)OCO2
fold change (FC) (J774.A1 [1]): <5

O=C(/C=C\c1ccco1)Oc1ccc(/C=N\NC(=O)c2ccc3c(c2)OCO3)cc1
Activity (J774.A1 [1]): inactive

Cc1ccc(-c2ccc(/C=N/NC(=O)c3ccncc3)o2)cc1Cl
fold change (FC) (J774.A1 [1]): 50
Activity (J774.A1 [2]): Non-toxic

O=C(N/N=C1\C(=O)N(Cc2cccc3ccccc23)c2ccccc21)c1ccc2c(c1)OCO2
Activity (J774.A1 [1]): inactive

O=C(N/N=C/c1c(O)ccc2ccccc12)c1ccc2c(c1)OCO2
Activity (J774.A1 [1]): inactive

CC(C)N1C(=O)/C(=N\NC(=O)c2ccc3c(c2)OCO3)c2ccccc21
Activity (J774.A1 [1]): inactive
